Screens: PubChem BioAssay, several laboratories
CHOP inh – inhibitors of CHOP induction in ER stress response. CHO-K1 CHOP-promoter luciferase, tunicamycin-induced, 15-18 h. inhibition, % at 10 µM. 220,000 compounds, 3.8% hits. AID 2732;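 active = compounds that reduced the stress-induced luciferase reporter signal by more than about 70% of percent inhibition, limit read from the data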;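 note: 0% = tunicamycin plus vehicle and 100% = wells without tunicamycin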
PvdQ inh – blocks Pseudomonas aeruginosa PvdQ acylase activity; 340,000 compounds, 0.063% hits; inhibition, % at 10 µM; purified PvdQ acylase, fluorescence plate reader; in the data active = inhibition above about 30%, passing the limit was not always enough;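 note: 0% = vehicle neutral wells and 100% = reference inhibitor wells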
CHOP UPR activ – apoptotic UPR (CHOP) activation; 330,000 compounds, 0.34% hits; activation, % at 10 µM; CHO-CHOP luciferase reporter, luminescence; percent of tunicamycin response over DMSO baseline;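 active = at 10 µM dose, activation of 40% or more, normalized to positive control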;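 note: 100% = tunicamycin at 10 µg/mL and 0% = DMSO alone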
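System: CHO CHOP reporter cells. Amount: 500 cells per well. Buffer or medium: F12 medium, 10% FBS. Compound dosing: one dose, 10 µM in 0.5% DMSO. Incubation: 6 h compound exposure at 37 °C after overnight seeding. Technique: Steady-Glo luciferase luminescence. Benchmarks: tunicamycin and DMSO controls.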
UPR XBP1 act – activators of adaptive arm of unfolded protein response (XBP1) | activation, % at 20 µM | 330,000 compounds, 0.33% hits | CHO-XBP1 luciferase reporter, IRE1-XBP1 UPR activation, luminescence; percent of tunicamycin response, DMSO as zero | AID 463104;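 active = versus positive control, 20 µM dose yields 30% or more activation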;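 note: 100% = tunicamycin at 10 µg/mL and 0% = DMSO only wells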
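Material: CHO cell line with stable XBP1 luciferase reporter; schedule: 16-18 h cell attachment at 37 °C, then 6 h compound exposure; signal: glow luminescence from Steady-Glo reagent; medium: serum-containing F12 medium, 10% FBS; benchmarks: tunicamycin 10 µg/mL and vehicle-only wells; read-out: percent activation relative to tunicamycin reference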
Numbers without * were called inactive; / = no result given. The entries come from a sample that favours hits as a whole.

SMILES	CHOP inh	PvdQ inh	CHOP UPR activ	UPR XBP1 act
N#C/C(=C/c1ccc(-c2ccc(S(N)(=O)=O)cc2)o1)c1nc2ccccc2s1	89*	0	10	2
CCCn1c(N)c(N(CCOC)C(=O)CSc2cc(C)c3cccc(C)c3n2)c(=O)[nH]c1=O	/	-6	-2	-3
CC(C)(C)NC(=O)NC(=O)COc1ccc(Br)cc1Br	83*	-12	3	-3
CC(=O)Oc1c(S(=O)(=O)c2ccc(C)cc2)c(C)nn1C(C)(C)C	50	-20	1	-2
CCC1C/C(=C/c2ccco2)C(=O)/C(=C/c2ccco2)C1 (stereo not given)	86*	/	/	/
O=C(CN1C(=O)COc2ccc(Cl)cc21)Nc1ccc2c(c1)OCCO2	14	11	0	1
N#Cc1nc(COc2ccc(Cl)cc2)oc1NCc1ccc2c(c1)OCO2	73*	-14	3	-2
Clc1cc(Sc2ccc(Br)cc2)nnc1-c1ccccc1	38	1	1	0
CC(C)n1c2ccccc2c2nnc(SCC(=O)OCN3C(=O)c4ccccc4C3=O)nc21	90*	-6	1	-1
COc1cccc2cc(C(=O)NNC(=O)c3ccc(Br)cc3)c(=O)oc12	44	1	2	-1
Cc1cc(CSc2ccc(Cl)cc2)ccc1N	/	-14	/	/
O=C(Oc1ccc(NC2=NS(=O)(=O)c3ccccc32)cc1)c1cccnc1	7	-14	2	0
CCOC(=O)C1(CCC(C)C)CC(CSc2nc3ccccc3[nH]2)OC1=O (stereo not given)	89*	1	-3	-5
COc1ccc(/C=C/C(=O)c2cc(Cl)cc(Cl)c2O)c(OC)c1	71*	-6	6	4
Cc1ccc2cc3c(NC(=O)c4ccco4)nn(CC(C)C)c3nc2c1	70*	-13	-2	2
COc1cc(OC)cc(C(=O)Nc2ccccc2S(=O)(=O)N2CCCC2OC(C)=O)c1 (stereo not given)	/	-15	0	-1
COc1ccc(NC(=O)CSc2nnc(-c3cccnc3)o2)c(OC)c1	/	-2	0	0
Cc1cccc(S(=O)(=O)N2CCN(Cc3ccc4c(c3)OCO4)CC2)c1	/	-14	-2	-2
CC(=O)c1c(C)[nH]c(C(=O)OCC(=O)Nc2ccc(Cl)cc2[N+](=O)[O-])c1C	64	-10	6	-1
N#Cc1c(NCCCO)nc(NCc2ccccc2)c2c1CCN(Cc1ccccc1)C2	88*	-1	3	-5
C(=N\Nc1nc2ccccc2[nH]1)/c1ccccn1	85*	-6	/	/
O=C1/C(=C\c2ccc(O)cc2)SC(=S)N1c1cccnc1	78*	-10	2	4
CC(C)(C)c1ccc(-c2noc(CCC(=O)NCC3CCCO3)n2)cc1 (stereo not given)	90*	14	-5	-2
COc1ccc(N2C(=O)CC(Sc3nc4ccccc4s3)C2=O)cc1 (stereo not given)	-62	-7	1	-4
CC1(C)CC(=O)C(C2C3=C(CC(C)(C)CC3=O)Oc3ccc4ccccc4c32)C(=O)C1 (stereo not given)	77*	1	2	-1
SMILES	CHOP inh	PvdQ inh	CHOP UPR activ	UPR XBP1 act
O=C(c1cccc([N+](=O)[O-])c1)N1CC2C3C=CC(C3)C2C1 (stereo not given)	-2	43*	0	-2
O=c1c2ccccc2nc2n1CCS2(=O)=O	84*	3	1	-6
CC(=O)Nc1ccc(-c2cn3cc(C)ccc3n2)cc1	17	10	1	1
CN(Cc1ccccc1)c1ncnc2ccc(Br)cc12	56	97*	-4	0
CCCOc1ccc(OCCOCCN2CCc3ccccc3C2)cc1	28	-2	1	2
CCc1ccc(NC(=O)c2nc(S(=O)(=O)Cc3ccccc3)ncc2Cl)cc1	/	-15	-11	-10
CCCC(=O)Nc1ccc(C(=O)Nc2cc(C(F)(F)F)ccc2Cl)cc1	73*	-1	-1	6
O=C(NNC(=O)c1cc2cc3ccccc3nc2s1)c1ccc(F)cc1	89*	8	-2	0
COC(=O)c1cccc2c1-c1ccccc1/C2=N/O	87*	-16	-1	2
COC(=O)c1c(NC(C)=O)sc(C)c1C	12	-13	1	-3
COc1ccc(C2SCC(=O)N2CC23CC4CC(CC(C4)C2)C3)cc1 (stereo not given)	86*	-10	0	0
CN1/C(=C\C(=S)NC(=O)c2ccccc2Cl)C(C)(C)c2ccccc21	22	6	4	1
CCOC(=O)c1[nH]c2ccc(OCC)cc2c1NC(=O)CN1CCCC(C)C1 (stereo not given)	-4	-6	2	-3
COc1ccccc1-c1cc(C(F)(F)F)nc(N2CCOCC2)n1	72*	-12	0	-3
O=C(CNc1cccc2ccccc12)N/N=C/c1ccc([N+](=O)[O-])cc1	72*	-5	-1	0
O=C(Nc1nnc(-c2ccc3c(c2)CCCC3)o1)c1c(F)cccc1F	13	4	-4	-2
Cc1cccc(N2CCN(C(=O)C3CCN(S(=O)(=O)c4cccc5nsnc45)CC3)CC2C)c1 (stereo not given)	83*	0	6	1
CCOC(=O)c1cccc(Nc2nc(-c3cccnc3)nc3ccccc23)c1	77*	-13	10	19
Cc1cc(/C=N/Nc2nc(N)ncc2[N+](=O)[O-])c(C)n1-c1ccccc1F	80*	/	-10	-8
COc1ccccc1OCCCCN1CCN(C(c2ccccc2)c2ccccc2)CC1	86*	-7	-1	0
CCCOP(=O)(OCCC)C(Nc1cccc(C(F)(F)F)c1)c1ccc(C)cc1 (stereo not given)	90*	-8	-1	-2
COc1cccc(C(CC(=O)Nc2cccc3ccccc23)NC(=O)c2ccccc2)c1 (stereo not given)	84*	-9	2	-1
O=C(N[C@@H](Cc1ccccc1)C(=O)N[C@@H](Cc1ccccc1)C(=O)O)OCc1ccccc1	/	-12	2	0
Cc1ccc2c(c1)N(Cc1ccc3c(c1)OCO3)C(=O)C(C)O2 (stereo not given)	-5	-5	-2	0
CC(O)C(=O)N/N=C/c1ccccc1C(=O)O (stereo not given)	22	-3	0	-2
SMILES	CHOP inh	PvdQ inh	CHOP UPR activ	UPR XBP1 act
COc1ccc(-c2cn[nH]c2-c2ccc(OCc3ccc([N+](=O)[O-])cc3)cc2O)cc1	91*	-6	-2	-3
Cc1cccc(OCC(=O)N/N=C/c2cn[nH]c2-c2ccc(Cl)c(Cl)c2)c1	80*	-14	2	1
Cc1cccc(CSc2ncnc3ccccc23)c1	73*	4	3	-1
O=C(Oc1nsnc1N1CCOCC1)N1CCOCC1	71*	-6	-2	-1
C=CCn1c(SCC(=O)c2[nH]c(C)c(C(C)=O)c2C)nnc1-c1ccncc1	4	-5	1	-2
Cn1cccc1C(=O)NNC(=O)COc1ccccc1F	/	-10	2	-3
O=C(O)c1ccc(N/N=C/c2ccncc2)cc1	/	-1	0	-4
O=C1C2C(c3ccccc3)=NN(c3ccccc3)C2C(=O)N1c1ccccc1 (stereo not given)	73*	-17	0	0
